Test results as given in ChEMBL document CHEMBL1132588, “Synthesis, CoMFA analysis, and receptor docking of 3,5-diacyl-2, 4-dialkylpyridine derivatives as selective A3 adenosine receptor antagonists” (J Med Chem, 1999).

How the values were obtained:
[1] = biological target: T1, Adenosine receptor A3 (Homo sapiens) (UniProt P0DMS8); experiment: (§1) Displacement of specific [125 I]AB-MECA binding at human Adenosine A3 receptor expressed in HEK cells; type: cell-based; details: HEK293
T1 sequence (whole entry): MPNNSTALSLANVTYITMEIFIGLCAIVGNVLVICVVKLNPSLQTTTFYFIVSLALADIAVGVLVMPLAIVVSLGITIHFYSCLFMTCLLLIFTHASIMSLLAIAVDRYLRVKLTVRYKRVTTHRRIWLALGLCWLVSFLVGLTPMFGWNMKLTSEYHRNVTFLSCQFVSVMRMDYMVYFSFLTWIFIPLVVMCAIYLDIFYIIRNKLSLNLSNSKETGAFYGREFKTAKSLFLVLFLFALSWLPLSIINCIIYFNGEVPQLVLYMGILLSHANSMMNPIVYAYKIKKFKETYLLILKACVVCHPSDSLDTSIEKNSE

[2] = biological target: Adenosine receptor A2a (Rattus norvegicus, UniProt P30543); experiment: Inhibition of [3H]-CGS- 21680 binding to Adenosine A2A receptor in rat striatal membranes.; type: cell membranes, Membrane
Adenosine receptor A2a, sequence (P30543 whole entry): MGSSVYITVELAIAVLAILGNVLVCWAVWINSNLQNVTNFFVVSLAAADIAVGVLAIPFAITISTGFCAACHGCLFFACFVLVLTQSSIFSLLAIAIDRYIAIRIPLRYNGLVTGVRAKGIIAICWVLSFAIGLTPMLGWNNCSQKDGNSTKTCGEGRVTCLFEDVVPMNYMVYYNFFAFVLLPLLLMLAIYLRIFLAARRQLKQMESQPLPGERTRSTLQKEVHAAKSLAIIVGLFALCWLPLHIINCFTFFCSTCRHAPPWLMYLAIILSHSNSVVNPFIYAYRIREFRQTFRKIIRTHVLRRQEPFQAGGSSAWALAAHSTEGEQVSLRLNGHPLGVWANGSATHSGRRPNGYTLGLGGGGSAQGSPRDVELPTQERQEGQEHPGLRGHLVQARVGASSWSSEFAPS

[3] = biological target: T2, Adenosine receptor A1 (Rattus norvegicus, UniProt P25099); experiment: Displacement of specific [3H]-CGS- 21680R-PIA binding to Adenosine A1 receptor in rat brain membranes.; type: cell membranes; details: in the assay text read “[3H]R-PIA” for “[3H]-CGS- 21680R-PIA”
T2 sequence (P25099 whole entry): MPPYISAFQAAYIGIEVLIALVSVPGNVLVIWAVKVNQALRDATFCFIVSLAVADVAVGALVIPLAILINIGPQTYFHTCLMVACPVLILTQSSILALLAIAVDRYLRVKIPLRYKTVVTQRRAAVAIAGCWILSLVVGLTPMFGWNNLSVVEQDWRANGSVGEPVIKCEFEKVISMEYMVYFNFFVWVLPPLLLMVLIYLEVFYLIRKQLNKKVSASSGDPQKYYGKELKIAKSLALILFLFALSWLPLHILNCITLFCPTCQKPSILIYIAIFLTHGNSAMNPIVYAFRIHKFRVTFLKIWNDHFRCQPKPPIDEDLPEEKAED
Summary of the method: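 A1 binding used [3H]R-PIA on rat cerebral cortex membranes. Adenosine deaminase (3 units/mL) was included in membrane preparation, in a 30 min preincubation at 30 °C, and throughout radioligand incubation. Competitors were DMSO stocks diluted in buffer, with DMSO never above 2%.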

[4] = biological target: T3, Adenosine receptor A3 (Homo sapiens, UniProt P0DMS8); experiment: as §1; type: cell-based, HEK293
T3 sequence (P0DMS8 whole entry): T1 sequence (whole entry)
Summary of the method: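 Membranes from HEK-293 cells stably expressing human A3 receptor (clone HS-21a), or from CHO cells stably expressing rat A3 receptor (rat: n = 3-5), in 50 mM Tris, 10 mM Mg2+, 1 mM EDTA, pH 8.0. Membranes at 0.3 mg protein/mL with [125I]AB-MECA at 0.3 nM final. Nonspecific binding defined with R-PIA. Competitors were dissolved in DMSO (≤2% final) and tested at ≥5 concentrations spanning 3 log units. Bound ligand was separated by GF/B filtration with three buffer rinses; Ki was derived.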

[5] = organism: Rattus norvegicus; experiment: Ratio of binding affinities for rat A1 receptor against human A3 receptor, [Ki(rA1) / Ki (hA3)].
Summary of the method: (§2)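 Ratio of Ki values from binding assays. For A3, [125I]AB-MECA (final 0.3 nM) bound membranes of HEK-293 cells expressing human A3 (clone HS-21a) or CHO cells expressing rat A3, in Tris/Mg2+/EDTA buffer at pH 8.0. For rat A1, [3H]R-PIA bound cerebral cortex membranes, with adenosine deaminase (3 units/mL) present, including a 30 min preincubation at 30 °C.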

[6] = biological target: T4, Adenosine receptor A3 (Rattus norvegicus, UniProt P28647); experiment: Displacement of specific [125I]AB-MECA binding at rat Adenosine A3 receptor stably expressed in CHO cells; type: cell-based
T4 sequence (P28647 whole entry): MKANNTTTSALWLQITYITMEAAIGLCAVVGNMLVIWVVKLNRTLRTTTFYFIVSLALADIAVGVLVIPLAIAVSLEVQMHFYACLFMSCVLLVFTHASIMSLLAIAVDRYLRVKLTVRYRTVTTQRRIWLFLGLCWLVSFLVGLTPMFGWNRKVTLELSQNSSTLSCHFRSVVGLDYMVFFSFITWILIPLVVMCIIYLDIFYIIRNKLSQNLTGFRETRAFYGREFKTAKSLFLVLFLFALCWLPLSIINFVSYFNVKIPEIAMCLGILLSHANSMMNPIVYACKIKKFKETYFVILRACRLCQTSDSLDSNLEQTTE

[7] = organism: Rattus norvegicus; experiment: Ratio of the binding affinities against rat A3 receptor / human A3 receptor, Ki(rA1) / Ki (hA3).; summary of the method: as §2
[8] = organism: Rattus norvegicus; experiment: Ratio of the binding affinities against rat A3 receptor / rat A3 receptor, Ki(rA1) / Ki (rA3).; summary of the method: as §2
[9] = biological target: Adenosine receptor A2a (Rattus norvegicus) (UniProt P30543); experiment: Displacement of specific [3H]-CGS- 21680 binding to Adenosine A2A receptor in rat striatal membranes; type: cell membranes; set-up: concentration or dose not given beside the values; details: Membrane, concentration not given here
Adenosine receptor A2a (Rattus norvegicus), sequence (P30543 whole entry): as the sequence (P30543 whole entry) above
Summary of the method: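 Rat striatal membranes labelled with [3H]CGS 21680 for A2A binding. Adenosine deaminase (3 units/mL) was present during membrane preparation, during a 30 min preincubation at 30 °C, and during radioligand incubation. Competitors were dissolved in DMSO and diluted in buffer (DMSO ≤2%).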

Row | SMILES | pKi [1] | Ki [2] [µM] | Ki [3] [µM] | Ki [4] [µM] | Ratio [5] | other results
1 | CCOC(=O)c1c(-c2cccc(Cl)c2)nc(CC)c(C(=O)SCC)c1CC | 7.87 |  |  |  |  | 
2 | CCOC(=O)c1c(-c2ccccc2)nc(CC)c(C(=O)SCC)c1CCN1C(=O)c2ccccc2C1=O | 6.61 | 1.14 | 0.49 | 0.243 | 2 | 
3 | CCCOC(=O)c1c(-c2ccccc2)nc(CC)c(C(=O)SCCO)c1CCC | 7.29 | 5.59 | 10.8 | 0.0511 | 210 | 
4 | CCOC(=O)c1c(C)nc(-c2ccccc2)c(C(=O)OCc2ccccc2)c1C#Cc1ccccc1 | 5.56 |  |  |  |  | 
5 | CCCc1c(C(=O)SCC)c(C)nc(-c2ccccc2)c1C(=O)OCC | 6.71 |  |  |  |  | 
6 | CCOC(=O)c1c(C)nc(C2CCC2)c(C(=O)OCc2ccccc2)c1C#Cc1ccccc1 | 5.62 |  |  |  |  | 
7 | CCSC(=O)c1c(C)nc(-c2ccccc2)c(C(=O)OCc2ccccc2)c1CC | 5.58 |  |  |  |  | 
8 | CCCOC(=O)c1c(-c2ccccc2)nc(CC)c(C(=O)SCC)c1CCCO | 6.77 |  |  |  |  | 
9 | CCCOC(=O)c1c(-c2ccccc2)nc(CC)c(C(=O)SCC(F)(F)F)c1CCC | 7.74 | 6.14 | 8.29 | 0.0181 | 460 | Ki [6]: 0.495 µM; Ratio [7]: 27; Ratio [8]: 17
10 | CCCOC(=O)c1c(-c2ccc(F)cc2)nc(CC)c(C(=O)SCC)c1CCC | 7.51 |  | 41 | 0.0311 | 1300 | inhibition [9]: 50%
11 | CCOC(=O)c1c(C)nc(-c2ccccc2)c(C(=O)OCC)c1C | 5.35 |  |  |  |  | 
12 | CCSC(=O)c1c(CC)nc(-c2ccccc2)c(C(=O)OCCF)c1CC | 8.37 | 7.33 | 11.5 |  | 2700 | Ki [6]: 0.6 µM; Ratio [7]: 140; Ratio [8]: 19
13 | CCOC(=O)c1c(-c2ccccc2)nc(CCOC)c(C(=O)SCC)c1CC | 7.77 |  |  |  |  | 
14 | CCCOC(=O)c1c(-c2ccccc2)nc(CC)c(C(=O)SCC2COC(C)(C)O2)c1CCC (stereo not given) |  |  |  | 2.64 | 2.2 | inhibition [9]: < 10%
15 | CCOC(=O)c1c(-c2ccccc2)nc(C)c(C(=O)SCC)c1CC | 7.37 |  |  |  |  | 
16 | CCOC(=O)c1c(C)nc(-c2ccccc2)c(C(=O)OCC)c1CC | 6.75 |  |  |  |  | 
17 | CCSC(=O)c1c(CC)nc(-c2ccccc2)c(C(=O)OCCO)c1CC | 6.73 |  |  |  |  | 
18 | CCOC(=O)c1c(-c2ccccc2)nc(C)c(C(=O)SCCOC)c1CC | 6.78 |  |  |  |  | 
19 | CCCOC(=O)c1c(-c2ccccc2)nc(CC)c(C(=O)SCC)c1CCSC(C)=O | 6.91 |  | 9.8 | 0.124 | 79 | inhibition [9]: 28%
20 | CCCOC(=O)c1c(-c2ccccc2)nc(CC)c2c1CCSC2=O | 7.6 | 67.1 | 16.5 | 0.248 |  | Ki [6]: 2.58 µM

Row | SMILES | pKi [1] | Ki [2] [µM] | Ki [3] [µM] | Ki [4] [µM] | Ratio [5] | other results
21 | CCCOC(=O)c1c(-c2ccccc2)nc(CCOCc2ccccc2)c(C(=O)SCC)c1CCC | 6.96 |  | 16 | 0.109 |  | 
22 | CCCOC(=O)c1c(-c2cccc(Cl)c2)nc(CC)c(C(=O)SCCC)c1CC | 8.1 |  |  |  |  | 
23 | CCOC(=O)c1c(-c2ccccc2)nc(C2CCC2)c(C(=O)SCC)c1CC | 6.84 |  |  |  |  | 
24 | CCOC(=O)c1c(-c2ccccc2)nc(CC)c(C(=O)O)c1CC | 5.89 |  |  |  |  | 
25 | CCCc1c(C(=O)SCC)c(CC)nc(-c2ccccc2)c1C(=O)OCC(F)(F)C(F)(F)F | 6.35 | 14 | 5.68 | 0.446 | 13 | 
26 | CCCOC(=O)c1c(-c2cccc(F)c2)nc(CC)c(C(=O)SCC)c1CCC | 7.54 | 28.1 | 8.2 | 0.0289 | 280 | 
27 | CCOC(=O)c1c(C2CCCC2)nc(CC)c(C(=O)SCC)c1CC | 5.47 |  |  |  |  | 
28 | CCCc1nc(-c2ccccc2)c(C(=O)OCC)c(CC)c1C(=O)SCC | 7.48 |  |  |  |  | 
29 | CCCc1c(C(=O)SCC)c(CC)nc(-c2ccccc2)c1C(=O)OCCCF | 8.01 | 9.67 | 6.05 | 0.00967 | 630 | Ki [6]: 0.512 µM; Ratio [7]: 53; Ratio [8]: 12
30 | CCCOC(=O)c1c(-c2ccccc2)nc(CC)c(C(=O)SCCF)c1CCC | 7.26 | 24.8 | 8.22 | 0.0551 | 150 | 
31 | CCOC(=O)c1c(C)nc(C2CCCC2)c(C(=O)OCc2ccccc2)c1C#Cc1ccccc1 | 5.41 |  |  |  |  | 
32 | CCOC(=O)c1c(CC)nc(-c2ccccc2)c(C(=O)OCC)c1C | 6.92 |  |  |  |  | 
33 | CCCOC(=O)c1c(C)nc(-c2ccccc2)c(C(=O)OCC)c1C | 6.67 |  |  |  |  | 
34 | CCCSC(=O)c1c(CC)nc(-c2ccccc2)c(C(=O)OCC)c1CC | 7.8 |  |  |  |  | 
35 | CCCCc1nc(-c2ccccc2)c(C(=O)OCC)c(CC)c1C(=O)SCC | 7.46 |  |  |  |  | 
36 | CCCOC(=O)c1c(-c2ccccc2)nc(CC)c(C(=O)SCC)c1CCO | 6.58 | 0.0103 | 9.04 | 0.262 | 35 | 
37 | CCOC(=O)c1c(C)nc(-c2ccccc2)c(C(=O)OCC)c1C(OC)OC | 6.11 |  |  |  |  | 
38 | CCCOC(=O)c1c(-c2ccccc2)nc(CC)c(C(=O)SCC)c1CCC | 7.72 | 2.05 | 15.6 | 0.0189 |  | Ratio [7]: 6; Ratio [8]: 140
39 | CCCc1c2c(nc(-c3ccccc3)c1C(=O)OCC)CCSC2=O |  | 43.6 | 25.1 |  |  | 
40 | CCOC(=O)c1c(-c2ccccc2)nc(CC)c(C(=O)SCC)c1CC | 7.67 |  | 0.041 |  | > 3000 | Ratio [7]: 21; Ratio [8]: > 100
